{"data": "Results collected from several papers", "target": "Mitogen-activated protein kinase 13 (MAPK13, Homo sapiens, UniProt O15264)", "One construct used (O15264 1-365)": "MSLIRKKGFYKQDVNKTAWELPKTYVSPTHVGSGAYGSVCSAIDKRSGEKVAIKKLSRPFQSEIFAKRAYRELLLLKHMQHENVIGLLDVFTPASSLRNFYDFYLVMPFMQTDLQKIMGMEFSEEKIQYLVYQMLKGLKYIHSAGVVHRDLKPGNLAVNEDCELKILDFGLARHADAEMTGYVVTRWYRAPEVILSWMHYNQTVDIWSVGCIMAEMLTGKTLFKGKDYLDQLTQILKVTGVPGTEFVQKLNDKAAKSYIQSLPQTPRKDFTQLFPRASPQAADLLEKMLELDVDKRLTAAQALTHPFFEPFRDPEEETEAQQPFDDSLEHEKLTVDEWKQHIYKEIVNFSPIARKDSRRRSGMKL"}
{"SMILES": "C=CC(=O)N1CCC(C(=O)NCC(=O)N2CCN(c3nc(-c4cnc(N)nc4C(F)F)nc(N4CCOCC4)n3)CC2)CC1", "assay": "binding, competition with immobilised ligand", "setting": "1 µM", "remaining binding [%]": 99}
{"SMILES": "O=C(c1ccc(Nc2nccc(-c3cc4ccccc4s3)n2)cc1)N1CCC(N2CCCC2)CC1", "assay": "binding, competition with immobilised ligand", "setting": "1 µM", "remaining binding [%]": 100}
{"SMILES": "CN([C@@H]1CCc2c(CC(=O)O)c3cc(S(C)(=O)=O)ccc3n2C1)S(=O)(=O)c1ccc(F)cc1", "assay": "cell-free assay, competition with immobilised ligand", "setting": "1 µM", "remaining binding [%]": 68}
{"SMILES": "O=C(NCCCN1CCOCC1)c1ccc(Nc2ncc(Cl)c(-c3ccc(Cl)s3)n2)cc1", "assay": "binding, competition with immobilised ligand", "setting": "1 µM", "remaining binding [%]": 100}
{"SMILES": "Cc1c[nH]c2nccc(Oc3c(F)cc(Nc4cc(Cl)nc(N)n4)cc3F)c12", "assay": "cell-free assay, competition with immobilised ligand", "setting": "0.1 µM", "remaining binding [%]": 89}
{"SMILES": "F[C@@H]1CCN(c2nccc(-c3cnn4ncccc34)n2)C1", "assay": "binding", "setting": "1 µM", "remaining binding [%]": 67}
{"SMILES": "Cc1cc(NC(=O)c2cccc(S(F)(F)(F)(F)F)c2)cc(-n2ccn3nc(-c4cccnc4)cc23)c1", "assay": "cell-free assay, competition with immobilised ligand", "setting": "1 µM", "remaining binding [%]": 79.6}
{"SMILES": "CN(CCCC(F)(F)F)c1nccc(-c2cnn3ncccc23)n1", "assay": "binding", "setting": "1 µM", "remaining binding [%]": 100}
{"SMILES": "O=C(O)[C@H]1[C@H](Cn2nnc3ccccc3c2=O)CC[C@@H]1C(=O)c1ccc(OCCC2CCOCC2)cc1", "assay": "cell-free assay, competition with immobilised ligand", "setting": "1 µM", "remaining binding [%]": 97}
{"SMILES": "N[C@H]1CCN(c2nccc(-c3cnn4ncccc34)n2)C1", "assay": "binding", "setting": "1 µM", "remaining binding [%]": 84}
{"SMILES": "O=C(NCCCN1CCOCC1)c1ccc(Nc2nccc(-c3cc4ccccc4s3)n2)cc1", "assay": "binding, competition with immobilised ligand", "setting": "1 µM", "remaining binding [%]": 100}
{"SMILES": "COc1cnc(Nc2cccc(S(N)(=O)=O)c2)nc1N1CCN(c2ccccc2)CC1", "assay": "binding, competition with immobilised ligand", "setting": "1 µM", "remaining binding [%]": 100}
{"SMILES": "c1cnn2ncc(-c3ccnc(N4CCC45COC5)n3)c2c1", "assay": "binding", "setting": "1 µM", "remaining binding [%]": 78}
{"SMILES": "NS(=O)(=O)c1cc(NC(=O)Cc2ccccc2)ccc1Oc1cccc(Cl)c1", "assay": "cell-free assay, competition with immobilised ligand", "setting": "1 µM", "remaining binding [%]": 100}
{"SMILES": "O=C(NCC1CCOCC1)c1n[nH]cc1NC(=O)c1c(F)cccc1F", "assay": "binding, competition with immobilised ligand", "setting": "1 µM", "remaining binding [%]": 100}
{"SMILES": "CN(C)c1nccc(-c2cnn3ncccc23)n1", "assay": "binding", "setting": "1 µM", "remaining binding [%]": 100}
{"SMILES": "CCS(=O)(=O)c1cc2cc(C[C@](O)(CC(C)(C)c3ccc(F)cc3C(N)=O)C(F)(F)F)[nH]c2cn1", "assay": "cell-free assay, competition with immobilised ligand", "setting": "1 µM", "remaining binding [%]": 100}
{"SMILES": "C[C@H]1CCN(c2nccc(-c3cnn4ncccc34)n2)C1", "assay": "binding", "setting": "1 µM", "remaining binding [%]": 83}
{"SMILES": "c1cncc(-c2cccc(Nc3nccc(NC4CCCCC4)n3)c2)c1", "assay": "binding, competition with immobilised ligand", "setting": "10 µM", "remaining binding [%]": 86}
{"SMILES": "CN(c1nccc(-c2cnn3ncccc23)n1)C1CC1", "assay": "binding", "setting": "1 µM", "remaining binding [%]": 100}
{"SMILES": "COc1ccc2c(c1)O[C@H](c1ccc(OC)c(OC)c1)C[C@@H]2NC(=O)C1(c2ccc3c(c2)OC(F)(F)O3)CC1", "assay": "cell-free assay, competition with immobilised ligand", "setting": "1 µM", "remaining binding [%]": 100}
{"SMILES": "CCN1CCN(Cc2ccc(C(=O)Nc3ccc(C)c(Oc4ccc5c(c4)CC(=O)N5)c3)cc2C(F)(F)F)CC1", "assay": "binding, competition with immobilised ligand", "setting": "1 µM", "remaining binding [%]": 100}
